Data on 1 molecule can be found in ChEMBL document CHEMBL1955778, “Design and synthesis of novel 7-aminoquinazoline derivatives: antitumor and anticonvulsant activities” (Bioorg Med Chem Lett, 2012).

What is called TD50 is the dose at which the toxic effect under study appears in half of the subjects. For orientation: ED50 means the midpoint of the dose-response relation. By LD50 is commonly meant the dose at which mortality reaches 50%.

The nature of series [1]: Therapeutic index, ratio of LD50 for mouse to ED50 for pentylenetetrazol-induced seizure in mouse. It counts as organism-based. The settings on record: in vivo, read-out: Ratio LD50/ED50. Summed up: (§1)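 In mice, LD50 is the dose causing 50% mortality. ED50 is the dose protecting 50% of mice against pentylenetetrazole-induced seizures. Therapeutic index = LD50/ED50.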
Series [2] has as its system Mus musculus. The series is described as follows: Anticonvulsant activity in mouse assessed as protection against strychnine-induced seizure at 1.4 mmol/kg, ip administered 30 min prior to strychnine-challenge measured after 60 mins relative to control. Type of series: functional.
The species entered for series [3] is Mus musculus. In words: Protective index, ratio of TD50 for mouse to ED50 for pentylenetetrazol-induced seizure in mouse. It counts as functional. An outline of the steps:
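Mice. Index is TD50/ED50. TD50 is the dose causing minimal neurological toxicity in 50% of mice in the Chimney test. ED50 is the dose protecting 50% of mice against pentylenetetrazole-induced seizures. Both are estimated from testing at several doses.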

Series [4] relates to Mus musculus. The series is described as follows: Anticonvulsant activity in mouse assessed as protection against pentylenetetrazol-induced seizure at 1.4 mmol/kg, ip administered 30 min prior to pentylenetetrazol-challenge measured after 60 mins relative to control. Type of series: functional.
Series [5] is described as follows: Neurotoxicity in ip dosed mouse assessed as impaired motor coordination administered 30 mins prior to test by chimney test. It counts as toxicity, organism-based. The settings on record: in vivo. Summed up: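 Mice, Chimney test. TD50 is the dose that produces minimal neurological toxicity (impaired motor coordination) in 50% of animals, estimated from testing at several doses.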

The subject of series [6] is Mus musculus. The series is described as follows: Anticonvulsant activity in ip dosed mouse assessed as protection against pentylenetetrazol-induced seizure administered 30 min prior to pentylenetetrazol-challenge measured after 60 mins. Type of series: functional. An outline of the steps: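 Mice received several doses for quantification. ED50 taken as the dose protecting 50% of mice against pentylenetetrazol-induced seizures.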

Series [7] has as its system Mus musculus. The series is described as follows: Anticonvulsant activity in mouse assessed as protection against picrotoxin-induced seizure at 1.4 mmol/kg, ip administered 30 min prior to picrotoxin-challenge measured after 60 mins relative to control. It counts as functional.
Series [8] relates to Mus musculus. In words: Anticonvulsant activity in mouse assessed as protection against maximal electroshock-induced seizure at 1.4 mmol/kg, ip administered 30 min prior to maximal electroshock-challenge measured after 60 mins relative to control. Type of series: functional.
Series [9] in a line: Toxicity in ip dose mouse assessed as mortality. It counts as organism-based. The settings on record: in vivo. Summed up: as §1

Turning to `Cc1ccccc1-n1c(C)nc2ccccc2c1=O` [METHAQUALONE], the selectivity ratio in [1] turned out to be 1.4. Besides, the Activity in series [2] worked out at 0%; in series [4] it was 100%; in series [7], 50%; in [8] it was 100%. The “Ratio TD50/ED50” value in [3] amounted to 1.14. Besides, the TD50 at 0.5 h in series [5] is 1600 µmol/kg. Moreover, the ED50 in [6] was found to be 1400 µmol/kg. Also, the LD50 in series [9] is 2000 µmol/kg.
